Reference: ChEMBL document CHEMBL3399927, “Identification of novel inhibitors of Aurora A with a 3-(pyrrolopyridin-2-yl)indazole scaffold” (Bioorg Med Chem, 2015)
pIC50: −log10 of the molar value.

Tests used:
A549 = assay: Antiproliferative activity against human A549 cells after 72 hrs by MTT assay; type: functional, cell-based; settings: A549, 72 h
[1] = Antiproliferative activity against human SMMC7721 cells after 72 hrs by MTT assay; type: functional, cell-based; settings: SMMC-7721, 72 h
Summary of the method: (§1)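 Cells grown in RPMI-1640 with heat-inactivated 10% FBS, penicillin 100 units/mL and streptomycin 100 μg/mL, at 37 °C under 20% O2, 5% CO2. Compounds dissolved in DMSO at 10.0 mg/mL (stock), then diluted. Cells were plated for 24 h, exposed to a range of concentrations for 72 h, and viability was read by MTT. IC50 is 50% absorbance inhibition versus control cells; means of three experiments.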

[2] = Antiproliferative activity against human HCT116 cells after 72 hrs by MTT assay; type: functional, cell-based; settings: HCT-116, 72 h; summary of the method: as §1
KB = assay: Antiproliferative activity against human KB cells after 72 hrs by MTT assay; type: functional, cell-based; summary of the method: as §1
[3] = Antiproliferative activity against human HL60 cells after 72 hrs by MTT assay; type: functional, cell-based; settings: HL-60, 72 h; summary of the method: as §1
Aurora kinase A = target: T1, Aurora kinase A (Homo sapiens, UniProt O14965); assay: Inhibition of human full length Aurora A by Z'-LYTE assay
T1 sequence (O14965 whole entry): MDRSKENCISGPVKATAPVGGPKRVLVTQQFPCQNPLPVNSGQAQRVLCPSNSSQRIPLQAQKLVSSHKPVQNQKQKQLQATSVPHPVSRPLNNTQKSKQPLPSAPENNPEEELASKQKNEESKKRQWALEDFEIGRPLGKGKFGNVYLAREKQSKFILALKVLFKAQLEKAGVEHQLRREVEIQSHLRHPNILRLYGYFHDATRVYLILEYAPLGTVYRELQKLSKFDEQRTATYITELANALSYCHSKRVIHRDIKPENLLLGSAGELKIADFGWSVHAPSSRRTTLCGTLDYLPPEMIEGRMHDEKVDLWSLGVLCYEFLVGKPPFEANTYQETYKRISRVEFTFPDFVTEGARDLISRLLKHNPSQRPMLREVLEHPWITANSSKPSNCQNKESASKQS

[4] = Apparent permeability across apical to basolateral side in MDCK cells by HPLC; type: ADME, cell-based, Canis lupus familiaris; settings: dog
[5] = target: T2, Inhibitor of nuclear factor kappa-B kinase subunit beta (Homo sapiens) (UniProt O14920); assay: Inhibition of IKKbeta (unknown origin) at 1 ug/ml relative to control
T2 sequence (whole entry): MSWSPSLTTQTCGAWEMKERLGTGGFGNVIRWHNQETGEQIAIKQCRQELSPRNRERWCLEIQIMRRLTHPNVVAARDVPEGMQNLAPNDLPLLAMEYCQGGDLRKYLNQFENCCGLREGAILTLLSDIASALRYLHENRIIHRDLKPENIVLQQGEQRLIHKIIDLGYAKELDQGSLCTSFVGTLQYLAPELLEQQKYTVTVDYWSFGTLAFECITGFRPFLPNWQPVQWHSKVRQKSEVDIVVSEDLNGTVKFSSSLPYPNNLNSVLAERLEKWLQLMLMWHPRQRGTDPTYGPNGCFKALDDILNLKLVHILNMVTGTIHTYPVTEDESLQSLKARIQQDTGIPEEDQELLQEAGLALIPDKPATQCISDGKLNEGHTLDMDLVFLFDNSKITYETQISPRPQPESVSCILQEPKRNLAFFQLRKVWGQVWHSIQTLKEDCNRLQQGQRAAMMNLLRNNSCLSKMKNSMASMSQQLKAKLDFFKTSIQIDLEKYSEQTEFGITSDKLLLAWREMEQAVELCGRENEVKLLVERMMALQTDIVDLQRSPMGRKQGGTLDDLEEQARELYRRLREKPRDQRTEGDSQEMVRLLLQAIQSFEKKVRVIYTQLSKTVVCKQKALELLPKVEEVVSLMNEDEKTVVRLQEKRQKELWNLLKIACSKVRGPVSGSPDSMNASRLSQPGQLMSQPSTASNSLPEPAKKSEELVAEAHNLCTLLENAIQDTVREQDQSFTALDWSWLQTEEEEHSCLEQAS

[6] = target: Serine/threonine-protein kinase B-raf (Homo sapiens) (UniProt P15056); assay: Inhibition of BRAF (unknown origin) at 1 ug/ml relative to control
Sequence of Serine/threonine-protein kinase B-raf (Homo sapiens) (P15056 whole entry): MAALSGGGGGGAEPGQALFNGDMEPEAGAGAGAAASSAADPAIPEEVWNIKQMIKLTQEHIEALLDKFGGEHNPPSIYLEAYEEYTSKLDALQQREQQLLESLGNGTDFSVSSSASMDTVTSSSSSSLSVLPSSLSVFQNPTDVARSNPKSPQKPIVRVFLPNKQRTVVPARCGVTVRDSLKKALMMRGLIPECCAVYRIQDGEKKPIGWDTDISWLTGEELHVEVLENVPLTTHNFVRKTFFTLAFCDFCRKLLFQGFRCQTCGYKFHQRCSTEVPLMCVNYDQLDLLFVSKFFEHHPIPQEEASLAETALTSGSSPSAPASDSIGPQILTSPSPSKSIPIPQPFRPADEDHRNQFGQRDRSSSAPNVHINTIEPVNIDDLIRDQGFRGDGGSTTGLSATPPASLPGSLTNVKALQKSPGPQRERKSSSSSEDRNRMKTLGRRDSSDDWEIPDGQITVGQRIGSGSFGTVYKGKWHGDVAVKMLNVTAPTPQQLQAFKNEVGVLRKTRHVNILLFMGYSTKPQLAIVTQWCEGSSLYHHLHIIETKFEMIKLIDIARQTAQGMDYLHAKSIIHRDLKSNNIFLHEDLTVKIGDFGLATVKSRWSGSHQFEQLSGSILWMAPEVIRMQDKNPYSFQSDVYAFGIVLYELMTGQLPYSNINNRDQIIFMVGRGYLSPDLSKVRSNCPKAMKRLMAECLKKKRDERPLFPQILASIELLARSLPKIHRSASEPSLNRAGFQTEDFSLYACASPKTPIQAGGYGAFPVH

[7] = target: T3, Serine/threonine-protein kinase Chk1 (Homo sapiens) (UniProt O14757); assay: Inhibition of CHK1 (unknown origin) at 1 ug/ml relative to control
T3 sequence (whole entry): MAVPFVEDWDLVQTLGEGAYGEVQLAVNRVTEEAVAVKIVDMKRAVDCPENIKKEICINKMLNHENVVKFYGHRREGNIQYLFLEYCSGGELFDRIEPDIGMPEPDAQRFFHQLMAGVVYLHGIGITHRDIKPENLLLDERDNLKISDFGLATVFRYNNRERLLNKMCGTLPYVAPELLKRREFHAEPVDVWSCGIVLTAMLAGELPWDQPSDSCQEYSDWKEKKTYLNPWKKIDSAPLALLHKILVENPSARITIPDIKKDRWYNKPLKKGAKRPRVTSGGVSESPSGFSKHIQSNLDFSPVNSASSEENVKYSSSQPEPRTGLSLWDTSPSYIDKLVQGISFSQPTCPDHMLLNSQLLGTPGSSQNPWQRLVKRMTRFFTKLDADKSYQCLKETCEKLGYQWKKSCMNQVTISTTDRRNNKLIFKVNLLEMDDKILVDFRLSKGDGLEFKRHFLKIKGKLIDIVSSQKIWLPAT
Summary of the method: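 Fixed-concentration screen at 1 µg/mL using the luminescent ADP-Glo assay.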

[8] = target: Dual specificity mitogen-activated protein kinase kinase 1 (Homo sapiens) (UniProt Q02750); assay: Inhibition of MEK1 (unknown origin) at 1 ug/ml relative to control
Sequence of Dual specificity mitogen-activated protein kinase kinase 1 (Homo sapiens) (Q02750 whole entry): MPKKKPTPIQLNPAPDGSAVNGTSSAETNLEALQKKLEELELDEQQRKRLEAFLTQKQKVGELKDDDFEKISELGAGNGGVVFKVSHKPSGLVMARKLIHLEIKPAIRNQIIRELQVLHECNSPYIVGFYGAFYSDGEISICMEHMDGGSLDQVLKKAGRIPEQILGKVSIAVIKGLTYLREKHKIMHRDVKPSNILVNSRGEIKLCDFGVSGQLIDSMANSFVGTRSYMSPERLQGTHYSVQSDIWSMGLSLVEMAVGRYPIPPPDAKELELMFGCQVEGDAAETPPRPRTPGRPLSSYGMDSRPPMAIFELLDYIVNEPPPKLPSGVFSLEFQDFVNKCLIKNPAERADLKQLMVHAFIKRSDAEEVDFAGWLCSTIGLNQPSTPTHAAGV

[9] = target: T4, Aurora kinase A (Homo sapiens) (UniProt O14965); assay: Inhibition of human full length Aurora A at 1 ug/ml by Z'-LYTE assay
T4 sequence (whole entry): T1 sequence (O14965 whole entry)

[10] = target: Protein kinase C (PKC) (Homo sapiens) (UniProt O94806+P41743+P17252+P05129+Q05655+P05771+Q05513+Q02156+P24723+Q15139+Q04759); assay: Inhibition of PKC (unknown origin) at 1 ug/ml relative to control
Summary of the method: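 Fixed-concentration screen at 1 µg/mL with a Z'-LYTE kinase assay kit.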

[11] = target: Cyclin-dependent kinase 2 (Homo sapiens) (UniProt P24941); assay: Inhibition of CDK2 (unknown origin) at 1 ug/ml relative to control
[12] = target: Glycogen synthase kinase-3 beta (Homo sapiens) (UniProt P49841); assay: Inhibition of GSK3beta (unknown origin) at 1 ug/ml relative to control
Sequence of Glycogen synthase kinase-3 beta (Homo sapiens) (P49841 whole entry, looked up): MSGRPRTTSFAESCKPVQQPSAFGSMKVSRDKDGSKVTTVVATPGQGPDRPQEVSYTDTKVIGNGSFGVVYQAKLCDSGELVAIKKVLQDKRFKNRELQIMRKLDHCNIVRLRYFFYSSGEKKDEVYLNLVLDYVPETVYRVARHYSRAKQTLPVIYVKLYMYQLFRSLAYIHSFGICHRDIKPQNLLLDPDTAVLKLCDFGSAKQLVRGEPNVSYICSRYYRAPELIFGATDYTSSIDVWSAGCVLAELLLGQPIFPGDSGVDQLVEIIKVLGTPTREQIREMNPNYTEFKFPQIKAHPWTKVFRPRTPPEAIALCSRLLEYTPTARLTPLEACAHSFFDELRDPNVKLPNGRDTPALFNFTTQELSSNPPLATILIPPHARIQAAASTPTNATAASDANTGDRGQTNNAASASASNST

SMILES | pIC50 (A549) | pIC50 [1] | pIC50 [2] | pIC50 (KB) | pIC50 [3] | pIC50 (Aurora kinase A) | Papp A→B [4] [×10⁻⁶ cm/s] | inhibition [5] [%] | inhibition [6] [%] | inhibition [7] [%] | inhibition [8] [%] | inhibition [9] [%] | inhibition [10] [%] | inhibition [11] [%] | inhibition [12] [%]
CN(c1ccc2[nH]c(-c3n[nH]c4ccccc34)cc2n1)S(=O)(=O)c1ccc(OC(F)(F)F)cc1 | 5.10 | 5.15 | 5.22 | 5.88 | 5.93 | – | – | – | – | – | – | – | – | – | –
COc1ccc(S(=O)(=O)N(C)c2ccc3[nH]c(-c4n[nH]c5ccccc45)cc3n2)cc1OC | < 4.30 | 4.58 | 4.78 | 5.00 | 5.20 | – | – | – | – | – | – | – | – | – | –
COc1cccc(C(=O)N(C)c2ccc3[nH]c(-c4n[nH]c5ccccc45)cc3n2)c1 | 4.83 | 4.66 | 4.85 | 5.05 | 5.85 | – | – | – | – | – | – | – | – | – | –
COc1ccc(C(=O)N(C)c2ccc3[nH]c(-c4n[nH]c5ccccc45)cc3n2)cc1 | 4.84 | 4.63 | 4.53 | 4.89 | 5.48 | – | – | – | – | – | – | – | – | – | –
CN(C(=O)c1ccccc1)c1ccc2[nH]c(-c3n[nH]c4ccccc34)cc2n1 | 4.86 | 4.90 | 4.97 | 5.07 | 5.31 | 7.49 | 2.07 | 8.06 | 11.7 | 8.3 | 3.85 | 95.8 | 5.4 | 28.2 | 18.6
CC(=O)O[C@H]1C(=O)[C@@]2(C)[C@H]([C@H](OC(=O)c3ccccc3)[C@]3(O)C[C@H](OC(=O)[C@H](O)[C@@H](NC(=O)c4ccccc4)c4ccccc4)C(C)=C1C3(C)C)[C@]1(OC(C)=O)CO[C@@H]1C[C@@H]2O [PACLITAXEL] | – | 6.92 | 8.31 | 7.82 | 8.77 | – | – | – | – | – | – | – | – | – | –
CN(C(=O)c1ccccc1)c1ccc2[nH]c(-c3n[nH]c4cc(Cl)ccc34)cc2n1 | 5.02 | 4.95 | 4.88 | 5.25 | 5.25 | – | – | – | – | – | – | – | – | – | –
CCC(=O)N(C)c1ccc2[nH]c(-c3n[nH]c4ccccc34)cc2n1 | 4.80 | 4.48 | 4.97 | 5.03 | 5.21 | – | – | – | – | – | – | – | – | – | –
CN(C(=O)C(C)(C)C)c1ccc2[nH]c(-c3n[nH]c4ccccc34)cc2n1 | 4.61 | 4.65 | 4.75 | 5.08 | 5.30 | – | – | – | – | – | – | – | – | – | –
COc1ccc(S(=O)(=O)N(C)c2ccc3[nH]c(-c4n[nH]c5ccccc45)cc3n2)cc1 | 4.62 | 4.89 | 4.65 | 4.66 | 5.36 | – | – | – | – | – | – | – | – | – | –
CN(C(=O)c1ccc([N+](=O)[O-])cc1)c1ccc2[nH]c(-c3n[nH]c4ccccc34)cc2n1 | 4.46 | 4.73 | 4.70 | 4.70 | 5.17 | – | – | – | – | – | – | – | – | – | –
CN(C(=O)CCc1ccccc1)c1ccc2[nH]c(-c3n[nH]c4ccccc34)cc2n1 | 4.74 | 4.68 | 4.95 | 5.13 | 5.33 | – | – | – | – | – | – | – | – | – | –
CN(c1ccc2[nH]c(-c3n[nH]c4ccccc34)cc2n1)S(=O)(=O)c1cccc([N+](=O)[O-])c1 | 4.70 | 5.29 | 4.87 | 5.23 | 5.44 | – | – | – | – | – | – | – | – | – | –
